Measured values as given in article PMC12461553 (RSC Advances, 2025).

Assays:
[1] = test system: MCF-7 cells; assay: SRB cytotoxicity assay, MCF-7; type: cell-based, human
[2] = test system: 4T1 cells; assay: SRB cytotoxicity assay, 4T1; type: cell-based, murine; conditions: Mus musculus, 4T1, 48 h, read-out: Average cell death (%) 4T1
Method in brief: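 Single-dose screen: cells in DMEM/10% FBS at 37 °C, 5% CO2, seeded at 3000 per well, attached 24 h, then exposed to test compound at 25 μM final for 48 h. Fixed in cold 10% TCA, 1 h, 4 °C; stained 0.057% SRB, 30 min, dark, room temperature; rinsed with 1% acetic acid; dye solubilised in Tris base pH 10.5; absorbance 510 nm; percent cell death.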

[3] = test system: MDA-MB-231 cells; assay: SRB cytotoxicity assay, MDA-MB-231; type: cell-based, human
[4] = test system: BCL-2 and Survivin expression in MDA-MB-231 cells; assay: Gene expression analysis by RT-qPCR; type: cell-based, human
Method in brief: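 Cells were treated 48 h with varying test compound concentrations, then total RNA was extracted and checked spectrophotometrically. 2 μg RNA was reverse-transcribed to cDNA. BCL2 and Survivin transcripts were measured by RT-qPCR and quantified by the 2−ΔΔCt method against β2-microglobulin as reference gene.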

[5] = test system: MDA-MB-231 cells; assay: 3D spheroid; type: cell-based, human; conditions: MDA-MB-231, methylcellulose, 8 days
Method in brief: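 Single-cell suspensions in 1.5% methylcellulose/DMEM with 20% FBS were seeded at 1 × 10^5 cells per well over a 1% agarose–DMEM base for non-adherent growth. Cells were treated with test compound (0.5, 1, 2 μM) or doxorubicin and incubated 8 days. Spheres (≥20 cells) were imaged by fluorescence microscopy and counted per microscopic field.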

[6] = Homo sapiens, MCF7, 48 h, read-out: Average cell death (%) MCF-7
[7] = Homo sapiens, MDA-MB-231, 48 h, read-out: Average cell death (%) MDA-MB-231

Row | Compound | cytotoxicity at 25 µM [1, 6] | cytotoxicity at 25 µM [2] | cytotoxicity at 25 µM [3, 7] | other results
1 | Cn1c2ccccc2c2c(C(=O)c3ccccc3)c(-c3ccccc3)n(CCc3ccccc3)c(=O)c21 [10a, 4-Benzoyl-9-methyl-2-phenethyl-3-phenyl-2,9-dihydro-1H-pyrido[3,4-b]indol-1-one] | 1.67 ± 0.3% | 46.6 ± 2.18% | 3.66 ± 0.31% | 
2 | COc1cccc2c1C(=O)c1c(O)c3c(c(O)c1C2=O)C[C@@](O)(C(=O)CO)C[C@@H]3O[C@H]1C[C@H](N)[C@H](O)[C@H](C)O1 [Doxorubicin, reference compound] |  |  |  | Expression of BCL-2 [4]: markedly reduced; Expression of Survivin [4]: markedly reduced; Sphere formation [5]: completely abrogated sphere formation; cytotoxicity at 5 µM [1, 6]: 85 ± 5.3%; cytotoxicity at 5 µM [3, 7]: 80 ± 3.3%
3 | Cn1c2ccccc2c2c(C(=O)c3ccccc3)c(-c3ccccc3)n(Cc3ccccc3)c(=O)c21 [9a, 4-Benzoyl-2-benzyl-9-methyl-3-phenyl-2,9-dihydro-1H-pyrido[3,4-b]indol-1-one] | 9.16 ± 2.08% | 47.8 ± 3.32% | 32.8 ± 3.16% | 
4 | CCCCn1c(-c2ccccc2)c(C(=O)c2ccc(OC)cc2)c2c3ccccc3n(C)c2c1=O [11b, 2-Butyl-4-(4-methoxybenzoyl)-9-methyl-3-phenyl-2,9-dihydro-1H-pyrido[3,4-b]indol-1-one] |  |  | 30.3 ± 1.2% | 
5 | COc1ccc(C(=O)c2c(-c3ccccc3)n(CCc3ccccc3)c(=O)c3c2c2ccccc2n3C)cc1 [10b, 4-(4-Methoxybenzoyl)-9-methyl-2-phenethyl-3-phenyl-2,9-dihydro-1H-pyrido[3,4-b]indol-1-one] | 10.1 ± 2.2% | 49.9 ± 3.23% | 2.64 ± 0.7% | 
6 | Cn1c2ccccc2c2c(C(=O)c3ccc(C(F)(F)F)cc3)c(-c3ccccc3)n(CCc3ccccc3)c(=O)c21 [10d, 9-Methyl-2-phenethyl-3-phenyl-4-(4-(trifluoromethyl)benzoyl)-2,9-dihydro-1H-pyrido[3,4-b]indol-1-one] | 9.32 ± 1% | 22 ± 2.05% | 11.5 ± 0.95% | 
7 | Cc1ccc(C(=O)c2c(-c3ccccc3)n(-c3nc4ccccc4s3)c(=O)c3c2c2ccccc2n3C)cc1 [12c, 2-(Benzo[d]thiazol-2-yl)-9-methyl-4-(4-methylbenzoyl)-3-phenyl-2,9-dihydro-1H-pyrido[3,4-b]indol-1-one] |  |  | 31.3 ± 4% | 
8 | Cn1c2ccccc2c2c(C(=O)c3ccc(F)cc3)c(-c3ccccc3)n(Cc3ccccc3)c(=O)c21 [9e, 2-Benzyl-4-(4-fluorobenzoyl)-9-methyl-3-phenyl-2,9-dihydro-1H-pyrido[3,4-b]indol-1-one] | 2 ± 0.52% | 32.2 ± 4.11% | 7.54 ± 0.71% | 
9 | Cn1c2ccccc2c2c(C(=O)c3ccc(F)cc3)c(-c3ccccc3)n(CCc3ccccc3)c(=O)c21 [10e, 4-(4-Fluorobenzoyl)-9-methyl-2-phenethyl-3-phenyl-2,9-dihydro-1H-pyrido[3,4-b]indol-1-one] | 8.92 ± 0.8% | 13.5 ± 1.16% | 4 ± 0.41% | 
10 | CCCCn1c(-c2ccccc2)c(C(=O)c2ccc(C(F)(F)F)cc2)c2c3ccccc3n(C)c2c1=O [11d, 2-Butyl-9-methyl-3-phenyl-4-(4-(trifluoromethyl)benzoyl)-2,9-dihydro-1H-pyrido[3,4-b]indol-1-one] |  |  | 14.7 ± 2.9% | 
11 | CCCCn1c(-c2ccccc2)c(C(=O)c2ccccc2)c2c3ccccc3n(C)c2c1=O [11a, 4-Benzoyl-2-butyl-9-methyl-3-phenyl-2,9-dihydro-1H-pyrido[3,4-b]indol-1-one] |  |  | 36.6 ± 3.2% | 
12 | CCCCn1c(-c2ccccc2)c(C(=O)c2ccc(C)cc2)c2c3ccccc3n(C)c2c1=O [11c, 2-Butyl-9-methyl-4-(4-methylbenzoyl)-3-phenyl-2,9-dihydro-1H-pyrido[3,4-b]indol-1-one] |  |  | 31.2 ± 1.6% | 
13 | Cn1c2ccccc2c2c(C(=O)c3ccc(F)cc3)c(-c3ccccc3)n(-c3nc4ccccc4s3)c(=O)c21 [12e, 2-(Benzo[d]thiazol-2-yl)-4-(4-fluorobenzoyl)-9-methyl-3-phenyl-2,9-dihydro-1H-pyrido[3,4-b]indol-1-one] |  |  | 34.9 ± 1.7% | 
14 | Cn1c2ccccc2c2c(C(=O)c3ccc(C(F)(F)F)cc3)c(-c3ccccc3)n(Cc3ccccc3)c(=O)c21 [9d, 2-Benzyl-9-methyl-3-phenyl-4-(4-(trifluoromethyl)benzoyl)-2,9-dihydro-1H-pyrido[3,4-b]indol-1-one] | 14.2 ± 1.03% | 15.5 ± 2.15% | 11.3 ± 0.53% | 
15 | Cc1ccc(C(=O)c2c(-c3ccccc3)n(CCc3ccccc3)c(=O)c3c2c2ccccc2n3C)cc1 [10c, 9-Methyl-4-(4-methylbenzoyl)-2-phenethyl-3-phenyl-2,9-dihydro-1H-pyrido[3,4-b]indol-1-one] | 26.2 ± 4.15% | 60.5 ± 3.07% | 15.6 ± 1.15% | 
16 | COc1ccc(C(=O)c2c(-c3ccccc3)n(Cc3ccccc3)c(=O)c3c2c2ccccc2n3C)cc1 [9b, 2-Benzyl-4-(4-methoxybenzoyl)-9-methyl-3-phenyl-2,9-dihydro-1H-pyrido[3,4-b]indol-1-one] | 18.3 ± 3.05% | 39.8 ± 4.02% | 20.2 ± 2.16% | 
17 | CCCCn1c(-c2ccccc2)c(C(=O)c2ccc(F)cc2)c2c3ccccc3n(C)c2c1=O [11e, 2-Butyl-4-(4-fluorobenzoyl)-9-methyl-3-phenyl-2,9-dihydro-1H-pyrido[3,4-b]indol-1-one] |  |  | 31.8 ± 1.8% | 
18 | Cn1c2ccccc2c2c(C(=O)c3ccc(C(F)(F)F)cc3)c(-c3ccccc3)n(-c3nc4ccccc4s3)c(=O)c21 [12d, 2-(Benzo[d]thiazol-2-yl)-9-methyl-3-phenyl-4-(4-(trifluoromethyl)benzoyl)-2,9-dihydro-1H-pyrido[3,4-b]indol-1-one] |  |  | 24.5 ± 2.7% | 
19 | COc1ccc(C(=O)c2c(-c3ccccc3)n(-c3nc4ccccc4s3)c(=O)c3c2c2ccccc2n3C)cc1 [12b, 2-(Benzo[d]thiazol-2-yl)-4-(4-methoxybenzoyl)-9-methyl-3-phenyl-2,9-dihydro-1H-pyrido[3,4-b]indol-1-one] |  |  | 4.08 ± 1.1% | 
20 | N.N.[Cl][Pt][Cl] [Cisplatin, reference compound] |  |  |  | Average cell death (%) MCF-7 ([1]; at 100 μM, SRB assay): 80 ± 6.2%; Average cell death (%) MDA-MB-231 ([3]; at 100 μM, SRB assay): 75 ± 4.3%
21 | Cn1c2ccccc2c2c(C(=O)c3ccccc3)c(-c3ccccc3)n(-c3nc4ccccc4s3)c(=O)c21 [12a, 2-(Benzo[d]thiazol-2-yl)-4-benzoyl-9-methyl-3-phenyl-2,9-dihydro-1H-pyrido[3,4-b]indol-1-one] |  |  | 26.9 ± 2.6% | 
